Measured values: publication PMC6688507 (Journal of medicinal chemistry, 2018)
“Also recorded” adds a separate entry of the source.

Columns and labels:
pancreatic cancer = settings: metastatic pancreatic cancer patients; cited from earlier work
MIA PaCa-2 xenograft [1] = settings: 20 mg/kg, 31-day study, similar MIA PaCa-2 xenograft model; cited from earlier work
[2] = system: nascent RNA synthesis in MIA PaCa-2 cells; assay: Bru-seq analysis for nascent RNA synthesis; assay type: cell-based, human; settings: for apoptosis signaling by IPA analysis: 4 h, QD232 3 times IC50, QD325 5 times IC50; for nascent mitochondrial RNA synthesis: MIA PaCa-2, 4-hour treatment, QD232 at 6.9 μM, QD325 at 5.0 μM; for synthesis of NQO1 and HMOX1 RNAs / transcription of DDIT3 and HSPA5: MIA PaCa-2, 4 h; for synthesis of NQO1 and HMOX1 RNAs: QD232 at 1, 2 or 3 times IC50, QD325 at 1, 2 or 5 times IC50; for transcription of DDIT3 and HSPA5: dose-dependent
MIA PaCa-2 cells = assay: MTT cytotoxicity assay, MIA PaCa-2; assay type: cell-based, human; settings: for effect of NAC on proliferation inhibitory effect: NAC 5 mM, MTT assay, 72 h; for IC50: Homo sapiens, MIA PaCa-2, 72 h, read-out: IC50 (μM) MIA PaCa-2, MTT assay, 72 h treatment, mean ± SD from three independent experiments
[3] = system: ROS accumulation in MIA PaCa-2 cells; assay: ROS detection assay; assay type: cell-based, human; settings: for ROS accumulation / ROS induction after NAC pretreatment: MIA PaCa-2; for ROS accumulation: compounds at 10, 3.3 or 1.1 μM; for ROS induction after NAC pretreatment: NAC 5 mM for 30 min; for ROS induction and cytotoxicity compared with QD325: triphenylphosphonium derivatives
Method in brief: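 MIA PaCa-2 cells were trypsinised (0.05% trypsin-EDTA), loaded with 20 μM H2DCFDA for 30 min at 37 °C, washed, then seeded at 20,000 cells/well. After 30 min they were given test compound, with DMSO for basal signal and unstained cells plus 10 μM compound for autofluorescence. For NAC runs, cells were pretreated with 5 mM NAC for 30 min, with H2O2 as a control. Fluorescence was read at 493/523 nm over time, in duplicates; three independent experiments.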

BxPC-3 cells = assay: MTT cytotoxicity assay, BxPC-3; assay type: cell-based; settings: Homo sapiens, BXPC-3, 72 h, read-out: IC50 (μM) BxPC-3, MTT assay, 72 h treatment; mean ± SD from three independent experiments
MIA PaCa-2 xenograft [4] = assay: MIA PaCa-2 xenograft tumor growth in NOD/SCID mice; assay type: in vivo
[5] = tolerability in MIA PaCa-2 engrafted NOD/SCID mice; assay type: in vivo

In the case of FOLFIRINOX, the median overall survival (pancreatic cancer) is given as 11.1 months.

In the case of CC(=O)c1cccc(NC2=CC(=O)c3ncncc3C2=O)c1 [QD232, reference compound], the “suppression of tumor growth” value (MIA PaCa-2 xenograft [1]) is given as 65%, the “apoptosis signaling by IPA analysis” value [2] is given as “significant activation of apoptosis signaling” and the “nascent mitochondrial RNA synthesis” value [2] is given as “inhibited”. The “synthesis of NQO1 and HMOX1 RNAs” value [2] was “upregulated in a dose-dependent manner”, the “transcription of DDIT3 and HSPA5” value [2] was “significantly increased” and the “effect of NAC on proliferation inhibitory effect” value (MIA PaCa-2 cells) was “attenuated”. The ROS accumulation [3] was “time-and dose-dependent accumulation of ROS” and the “ROS induction after NAC pretreatment” value [3] was “inhibited”.

With COc1cc(NC2=CC(=O)c3ncncc3C2=O)cc(OC)c1OC [QD326, 6-((3,4,5-Trimethoxyphenyl)amino)quinazoline-5,8-dione] the “effect of NAC on proliferation inhibitory effect” value (MIA PaCa-2 cells) was “attenuated”, the ROS accumulation [3] was “time-and dose-dependent accumulation of ROS; also recorded: stronger and more rapid ROS accumulation” and the “ROS induction after NAC pretreatment” value [3] was “inhibited”.

In the case of O=C(NCCC[P+](c1ccccc1)(c1ccccc1)c1ccccc1)c1ccc(NC2=CC(=O)c3ncncc3C2=O)cc1.[Br-] [QD340, (3-(4-((5,8-Dioxo-5,8-dihydroquinazolin-6-yl)amino)benzamido)propyl) triphenylphosphonium bromide], the “ROS induction and cytotoxicity compared with QD325” value [3] is reported as “did not show better ROS induction and cytotoxicity than QD325”.

In the case of Nc1ccn([C@@H]2O[C@H](CO)[C@@H](O)C2(F)F)c(=O)n1 [Gemcitabine], the median overall survival (pancreatic cancer) is given as 6.8 months.

Nc1cccc(C(=O)NCCC[P+](c2ccccc2)(c2ccccc2)c2ccccc2)c1 [QD358, (3-(3-Aminobenzamido)propyl)triphenylphosphonium bromide] showed an IC50 (BxPC-3 cells) of over 30 µM and an IC50 (MIA PaCa-2 cells) of over 30 µM.

In the case of O=C1C(Nc2ccc(-c3ccccc3)cc2)=CC(=O)c2ncncc21 [QD325, 6-([1,1’-Biphenyl]-4-ylamino)quinazoline-5,8-dione], the “Ki67 staining (proliferation marker) in tumor tissues” value (MIA PaCa-2 xenograft [4]; QD325 5 mg/kg five times a week until day 44, immunohistochemistry) is reported as “decreased”, the “inhibition of tumor growth, experiment of Figure 6E” value (MIA PaCa-2 xenograft [4]; QD325 5 mg/kg five times a week, 48 days) is reported as 83% and the “inhibition of tumor growth, experiment of Figure 5A” value (MIA PaCa-2 xenograft [4]; QD325 5 mg/kg five times a week, day 44) is reported as 76%. The “NQO1, HO-1, CHOP and GRP78 protein levels in tumor lysates” value (MIA PaCa-2 xenograft [4]; QD325-treated vs vehicle-treated tumors) was “significantly upregulated”, the “apoptosis signaling by IPA analysis” value [2] was “significant activation of apoptosis signaling” and the “nascent mitochondrial RNA synthesis” value [2] was “inhibited”. For the same compound, the “synthesis of NQO1 and HMOX1 RNAs” value [2] was “upregulated in a dose-dependent manner”, the “transcription of DDIT3 and HSPA5” value [2] was “significantly increased” and the “histopathology of H&E stained organ sections” value ([5]; 5 mg/kg five times a week until day 44) was “did not reveal any major histopathological changes”. The “systemic toxicity at higher doses” value ([5]; dose increased from 5 to 20 mg/kg, day 44 to day 67, two mice per group) was “without any overt systemic toxicity”, the “symptoms of gross toxicity (weakness, weight loss, lethargy)” value ([5]; study 1, 5 mg/kg five times a week until day 44) was “No symptoms of gross toxicity” and the “effect of NAC on proliferation inhibitory effect” value (MIA PaCa-2 cells) was “attenuated”. For the same compound, the ROS accumulation [3] was “time-and dose-dependent accumulation of ROS; also recorded: stronger and more rapid ROS accumulation” and the “ROS induction after NAC pretreatment” value [3] was “inhibited”.

With Nc1ccc(C(=O)NCCC[P+](c2ccccc2)(c2ccccc2)c2ccccc2)cc1 [QD339, (3-(4-Aminobenzamido)propyl)triphenylphosphonium bromide] the IC50 (BxPC-3 cells) was over 30 µM and the IC50 (MIA PaCa-2 cells) was over 30 µM.

For O=C(NCCC[P+](c1ccccc1)(c1ccccc1)c1ccccc1)c1cccc(NC2=CC(=O)c3ncncc3C2=O)c1.[Br-] [QD359, (3-(3-((5,8-Dioxo-5,8-dihydroquinazolin-6-yl)amino)benzamido)propyl) triphenylphosphonium bromide], the “ROS induction and cytotoxicity compared with QD325” value [3] was “did not show better ROS induction and cytotoxicity than QD325”.
